Holding throughout (format): functional
The test system of one experiment is Priestia megaterium. The experiment in a line: Antibacterial activity against Bacillus megaterium at 10 mg/mL by agar diffusion test. The settings on record: read-out: IZ. The gist of the method:
(§1)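 Agar diffusion test. Activity is scored on a 1-4 scale by the radius of the inhibition zone: 1-10 mm = 1, 10-20 mm = 2, 20-30 mm = 3, 30-40 mm = 4.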
Background: A growth-free zone around the sample is the usual read-out of agar diffusion tests.

The next experiment has as its system [Chlorella] fusca. The experiment in a line: Herbicidal activity against Chlorella fusca at 10 mg/mL by agar diffusion test. The settings on record: Scenedesmus fuscus; read-out: IZ. The method in brief: as §1
In another experiment the test system is Microbotryum violaceum. Briefly: Antifungal activity against Ustilago violacea at 10 mg/mL by agar diffusion test. The conditions noted are these: read-out: IZ. The method in brief:
as §1

For a further experiment, the system named is Lemna minor. The experiment in a line: Herbicidal activity against Lemna minor assessed as growth inhibition at 10 mg/mL after 1 and 6 days relative to control. The method in brief:
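Lemna minor growth inhibition. 10 mg of sample is dissolved in 0.05 mL MeOH plus 0.05 mL acetone and added to 10 mL test medium (growth medium without sucrose) in 5 cm Petri dishes, each holding 15 plants. Plants are scored after 1 and 6 days.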

The next experiment deals with Lepidium sativum. The experiment in a line: Herbicidal activity against Lepidium sativum assessed as growth inhibition at 10 mg/mL relative to control.
For experiment [1], the system named is Aspergillus pseudoglaucus. Briefly: Antifungal activity against Eurotium repens at 10 mg/mL by agar diffusion test. The conditions noted are these: read-out: IZ. The gist of the method: as §1
For a further experiment, the system named is Mycotypha microspora. Briefly: Antifungal activity against Mycotypha microspora at 10 mg/mL by agar diffusion test. The conditions noted are these: read-out: IZ. The gist of the method: as §1
For the next experiment, the system named is Escherichia coli. Briefly: Antibacterial activity against Escherichia coli at 10 mg/mL by agar diffusion test. The conditions noted are these: read-out: IZ. The gist of the method: as §1

Structures are written as SMILES. Some results are limits rather than exact numbers.

Drawing on ChEMBL document CHEMBL1144103, “Biologically active secondary metabolites from fungi. 12.(1) oidiolactones A-F, labdane diterpene derivatives isolated from oidiodendron truncata” (1999), this text covers zone of inhibition and inhibition for 4 compounds.

For orientation: inhibition means the drop in the measured response relative to a control, in per cent.

For `CO[C@H]1OC(=O)C=C2C1=C[C@H]1OC(=O)[C@@]3(C)CCC[C@@]2(C)[C@@H]13`, the figures for the zone of inhibition at 10000 µg/mL (in the experiment with Priestia megaterium; in experiment [Chlorella] fusca; in the experiment with Microbotryum violaceum) were 1 mm, 20 mm and 30 mm, respectively.

Take `CO[C@H]1OC(=O)C=C2[C@@]13O[C@@H]3[C@H]1OC(=O)[C@@]3(C)CCC[C@@]2(C)[C@@H]13`: the zone of inhibition at 10000 µg/mL with Priestia megaterium is 1 mm; in experiment [1], 1 mm; with Mycotypha microspora, 1 mm; in the experiment with Escherichia coli, 0 mm; in experiment [Chlorella] fusca, 10 mm; with Microbotryum violaceum, 10 mm. Also, the inhibition at 10000 µg/mL in the experiment with Lemna minor is more than 90%; in the experiment with Lepidium sativum it was 100%.

On to `C[C@@]12CCC[C@]3(C)C4=CC(=O)O[C@@H](O)[C@]45O[C@@H]5[C@@H](OC1=O)[C@@H]23` [OIDIOLACTONE D], for which the zone of inhibition at 10000 µg/mL in the experiment with Priestia megaterium worked out at 0 mm; in experiment [1] it was 1 mm; in the experiment with Mycotypha microspora, 1 mm; in the experiment on Escherichia coli it was 0 mm; in experiment [Chlorella] fusca, 1 mm; in the experiment on Microbotryum violaceum, 1 mm.

On to `C[C@]12CCC[C@](C)(C(=O)O)[C@@H]1C=C[C@]1(O)COC(=O)C[C@H]21` [OIDIOLACTONE E], for which the zone of inhibition at 10000 µg/mL came out at 0 mm in the experiment on Priestia megaterium; 1 mm in experiment [1]; 0 mm with Mycotypha microspora; 0 mm in the experiment on Escherichia coli; 1 mm in experiment [Chlorella] fusca; 1 mm in the experiment on Microbotryum violaceum.
